Assay [1] concerns Human alphaherpesvirus 2. As to the kind of experiment: Antiherpetic activity against HSV2 at 0.25 mg/ml by MTT assay. The class given is functional. The gist of the method: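 Anti-HSV2 test run by a previously reported method. Samples started at an initial concentration of 0.25 mg/mL and were assayed at several concentration levels. Four independent experiments were run at each level. Acyclovir was the positive control. The read-out was an MTT assay, with optical density measured on a multimode plate reader.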
(Tetrazolium dyes change colour on reduction, which living cells bring about.)

The subject of assay [2] is Human alphaherpesvirus 2. Briefly: Antiherpetic activity against HSV2 at 0.5 mg/ml by MTT assay. It is filed as functional. In outline:
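Activity against HSV2 was assayed by a previously reported procedure. The initial concentration of test samples and of the acyclovir positive control was 0.5 mg/mL, and samples were tested at several concentration levels. Each level had four independent experiments. The end-point was an MTT assay read as optical density.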

Activity calls are given as the source filed them. No cut-off for these calls is given here.

As usually defined, the inhibition is the percentage by which the read-out fell short of the control.

In the assay with Human alphaherpesvirus 2 [1], `CC1(C)O[C@]23[C@H](OC(=O)c4cccnc4)[C@H]1C[C@H](OC(=O)c1ccccc1)[C@]2(C)[C@@H](OC(=O)c1ccccc1)CC[C@]3(C)O` [REGELIDINE] displayed an inhibition at 250 µg/mL of 31.7%.

In the case of `CC(=O)OC[C@]12[C@H](OC(C)=O)[C@H](OC(C)=O)[C@@H]3[C@@H](O)[C@@]14O[C@@]3(C)COC(=O)c1cccnc1C(C)C(C)C(=O)O[C@@H]([C@H](OC(C)=O)[C@@H]2OC(C)=O)[C@]4(C)O` (stereo not given in full), the inhibition entry in the assay with Human alphaherpesvirus 2 [2] was “inactive”.

Take `Nc1nc2c(ncn2COCCO)c(=O)[nH]1` [ACYCLOVIR]: the inhibition at 500 µg/mL in the assay with Human alphaherpesvirus 2 [2] turned out to be 66.3%. For the same molecule, 250 µg/mL produced 60.6% inhibition in the assay with Human alphaherpesvirus 2 [1].

Take `CC(=O)OC[C@]12[C@H](OC(C)=O)[C@H](OC(=O)c3cccnc3)[C@@H]3[C@@H](OC(C)=O)[C@@]14O[C@@]3(C)COC(=O)c1cnccc1C(C)C(C)C(=O)O[C@@H]([C@H](OC(C)=O)[C@@H]2OC(C)=O)[C@]4(C)O` (stereo not given in full): in the assay on Human alphaherpesvirus 2 [2], the inhibition entry was “inactive”.

For `CC(=O)OC[C@]12[C@H](OC(C)=O)[C@H](OC(C)=O)[C@@H]3[C@@H](OC(C)=O)[C@@]14O[C@@]3(C)COC(=O)c1cccnc1C(C)C(C)C(=O)O[C@@H]([C@H](OC(C)=O)[C@@H]2OC(C)=O)[C@]4(C)O` (stereo not given in full), in the assay on Human alphaherpesvirus 2 [2], the inhibition result was “inactive”.

Take `CC(=O)OC[C@]12[C@H](OC(C)=O)[C@H](OC(C)=O)[C@@H]3[C@@H](OC(C)=O)[C@@]14O[C@@]3(C)COC(=O)c1cccnc1CCC(C)(O)C(=O)O[C@@H]([C@H](OC(=O)c1ccco1)[C@@H]2OC(C)=O)[C@]4(C)O` (stereo not given in full): the inhibition entry in the assay with Human alphaherpesvirus 2 [2] is “inactive”.

Take `CC(=O)OC[C@]12[C@H](OC(C)=O)[C@H](OC(C)=O)[C@@H]3[C@@H](OC(=O)c4ccccc4)[C@@]14O[C@@]3(C)COC(=O)c1cccnc1C(C)C(C)C(=O)O[C@@H]([C@H](OC(C)=O)[C@@H]2OC(=O)c1ccccc1)[C@]4(C)O` (stereo not given in full): in the assay on Human alphaherpesvirus 2 [2], the inhibition entry was “inactive”.

On to `CC(=O)OC[C@]12[C@H](OC(C)=O)[C@H](OC(C)=O)[C@@H]3[C@@H](OC(C)=O)[C@@]14O[C@@]3(C)COC(=O)c1cccnc1CC[C@H](C)C(=O)O[C@@H]([C@H](OC(C)=O)[C@@H]2OC(C)=O)[C@]4(C)O`, for which, in the assay on Human alphaherpesvirus 2 [2], the inhibition entry is “inactive”.

As for `CC(=O)OC[C@]12[C@H](OC(C)=O)[C@H](OC(C)=O)[C@@H]3[C@@H](OC(C)=O)[C@@]14O[C@@]3(C)COC(=O)c1cccnc1CCC(C)(OC(C)=O)C(=O)O[C@@H]([C@H](OC(=O)c1ccoc1)[C@@H]2OC(C)=O)[C@]4(C)O` (stereo not given in full), the inhibition entry in the assay on Human alphaherpesvirus 2 [2] was “inactive”.

Consider `CC(=O)OC[C@]12[C@H](OC(C)=O)[C@H](OC(C)=O)[C@@H]3[C@@H](OC(C)=O)[C@@]14O[C@@]3(C)COC(=O)c1cnccc1C(C)C(C)C(=O)O[C@@H]([C@H](OC(C)=O)[C@@H]2OC(C)=O)[C@]4(C)O` (stereo not given in full), for which the inhibition result in the assay with Human alphaherpesvirus 2 [2] was “inactive”.

Consider `CC(=O)OC[C@]12[C@H](OC(C)=O)[C@H](OC(C)=O)[C@@H]3[C@@H](OC(C)=O)[C@@]14O[C@@]3(C)COC(=O)c1cccnc1CCC(C)(OC(=O)c1ccoc1)C(=O)O[C@@H]([C@H](OC(=O)c1ccccc1)[C@@H]2OC(C)=O)[C@]4(C)O` (stereo not given in full), for which the inhibition entry with Human alphaherpesvirus 2 [2] was “inactive”.

Regarding `CC(=O)OC[C@]12[C@H](OC(C)=O)[C@H](OC(C)=O)[C@@H]3[C@@H](OC(C)=O)[C@@]14O[C@@]3(C)COC(=O)c1cccnc1CCC(C)(O)C(=O)O[C@@H]([C@H](O)[C@@H]2OC(C)=O)[C@]4(C)O` (stereo not given in full), in the assay on Human alphaherpesvirus 2 [2], the inhibition entry is “inactive”.

Consider `CC(=O)OC[C@]12[C@H](OC(C)=O)[C@H](OC(C)=O)[C@@H]3[C@@H](OC(C)=O)[C@@]14O[C@@]3(C)COC(=O)c1cccnc1CCC(C)C(=O)O[C@@H]([C@H](OC(=O)c1ccco1)[C@@H]2OC(C)=O)[C@]4(C)O` (stereo not given in full), for which the inhibition result with Human alphaherpesvirus 2 [2] is “inactive”.

`CC(=O)OC[C@]12[C@H](OC(C)=O)[C@H](OC(=O)c3ccccc3)[C@@H]3[C@@H](O)[C@@]14O[C@@]3(C)COC(=O)c1cccnc1CC[C@H](C)C(=O)O[C@@H]([C@H](OC(C)=O)[C@@H]2OC(C)=O)[C@]4(C)O`: the inhibition result with Human alphaherpesvirus 2 [2] was “inactive”.

The molecule `CC(=O)OC[C@]12[C@H](OC(C)=O)[C@H](OC(C)=O)[C@@H]3[C@@H](OC(=O)c4ccccc4)[C@@]14O[C@@]3(C)COC(=O)c1cccnc1C(C)C(C)C(=O)O[C@@H]([C@H](OC(C)=O)[C@@H]2OC(C)=O)[C@]4(C)O` (stereo not given in full) had an inhibition at 500 µg/mL in the assay with Human alphaherpesvirus 2 [2] of 22.3%.

Regarding `CC(=O)OC[C@]12[C@H](OC(C)=O)[C@H](OC(C)=O)[C@@H]3[C@@H](OC(C)=O)[C@@]14O[C@@]3(C)COC(=O)c1cccnc1CCC(C)(O)C(=O)O[C@@H]([C@H](OC(=O)c1ccccc1)[C@@H]2OC(C)=O)[C@]4(C)O` (stereo not given in full), in the assay with Human alphaherpesvirus 2 [2], the inhibition entry is “inactive”.

Regarding `CC(=O)OC[C@]12[C@H](OC(C)=O)C(=O)[C@@H]3[C@@H](OC(C)=O)[C@@]14O[C@@]3(C)COC(=O)c1cccnc1CCC(C)(OC(C)=O)C(=O)O[C@@H]([C@H](OC(=O)c1ccoc1)[C@@H]2OC(C)=O)[C@]4(C)O` (stereo not given in full), in the assay with Human alphaherpesvirus 2 [2], the inhibition result was “inactive”.

For the molecule `CC(=O)OC[C@]12[C@H](OC(C)=O)[C@H](OC(C)=O)[C@@H]3[C@@H](OC(C)=O)[C@@]14O[C@@]3(C)COC(=O)c1cccnc1CCC(C)C(=O)O[C@@H]([C@H](OC(=O)c1ccccc1)[C@@H]2OC(C)=O)[C@]4(C)O` (stereo not given in full), the inhibition entry in the assay on Human alphaherpesvirus 2 [2] was “inactive”.

For the molecule `CC1(C)O[C@]23[C@H](OC(=O)c4cccnc4)[C@H]1C[C@H](OC(=O)/C=C/c1ccccc1)[C@]2(C)[C@@H](OC(=O)c1ccccc1)CC[C@]3(C)O`, in the assay on Human alphaherpesvirus 2 [2], the inhibition result was “inactive”.

These data come from ChEMBL document CHEMBL1949540, “Dihydroagarofuran derivatives from the dried roots of Tripterygium wilfordii” (2012).
